Active and inactive are the calls of the source.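 How the source made its calls: active means peak inhibition of the KCNK3 potassium channel above 30% at some tested dose, plus a fitted dose response curve; inactive means no inhibition at any dose, or no curve could be fitted.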
Target: Potassium channel subfamily K member 3 (Rattus norvegicus) (UniProt O54912)
Assay: off-target block of rat KCNK3 – cell-based, FluxOR thallium flux, CRC set 1, selectivity assay for KCNK9 inhibitor project, SAR follow-up (AID 588776)
Conditions: KCNK3-expressing cells, FluxOR thallium flux fluorescence; for flux ratio, lower = inhibition: at 30 µM (top of the series)
Method in brief: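 Material: Tetracycline-induced KCNK3-expressing CHO cells | Schedule: 90 min dye load, 20 min compound, room temperature | Measured by: Kinetic fluorescence of FluxOR thallium-sensitive dye after stimulus addition | Measure: Baseline-normalized fluorescence change, IC50 and Hill fit | Repeats: Duplicate or more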

Sequence of Potassium channel subfamily K member 3 (Rattus norvegicus) (O54912 whole entry, looked up): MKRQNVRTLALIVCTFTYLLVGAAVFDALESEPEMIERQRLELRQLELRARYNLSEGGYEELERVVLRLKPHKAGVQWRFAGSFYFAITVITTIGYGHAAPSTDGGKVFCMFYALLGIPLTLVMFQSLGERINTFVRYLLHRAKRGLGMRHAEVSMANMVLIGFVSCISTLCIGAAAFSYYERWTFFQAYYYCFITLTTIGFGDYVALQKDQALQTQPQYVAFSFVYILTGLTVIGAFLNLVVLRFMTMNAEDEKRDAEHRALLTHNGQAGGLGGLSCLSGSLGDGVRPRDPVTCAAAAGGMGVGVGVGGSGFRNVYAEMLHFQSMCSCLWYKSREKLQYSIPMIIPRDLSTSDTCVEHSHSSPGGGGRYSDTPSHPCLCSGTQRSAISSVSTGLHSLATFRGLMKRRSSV

SMILES | IC50 [µM] | flux ratio, lower = inhibition
C[C@H](C1CCCCC1)n1c(-c2ccco2)n[nH]c1=S | – | inactive
CC(C1CC2CCC1C2)n1c(-c2ccc(N(C)C)cc2)n[nH]c1=S (stereo not drawn) | – | inactive
CC(C1CC2CCC1C2)n1c(-c2cccc(N(C)C)c2)n[nH]c1=S (stereo not drawn) | – | inactive
CC(C1CC2CCC1C2)n1c(SCC(=O)c2ccccc2)nnc1-c1ccco1 (stereo not drawn) | 1.22 | –
CC(CCC1CCCC1)n1c(-c2ccco2)n[nH]c1=S (stereo not drawn) | 2.36 | –
COc1ccc(CCSc2nnc(-c3ccco3)n2C(C)C2CC3CCC2C3)cc1OC (stereo not drawn) | 15.5 | –
CC(C1CC2CCC1C2)n1c(-c2ccncc2)n[nH]c1=S (stereo not drawn) | – | inactive

More lines, now with the values ahead:

IC50 [µM] | flux ratio, lower = inhibition | SMILES
14.7 | – | COc1cccc(C(=O)CSc2nnc(-c3ccco3)n2C(C)C2CC3CCC2C3)c1 (stereo not drawn)
4.87 | – | CC(C1CC2CCC1C2)n1c(SCC(=O)c2ccc3c(c2)OCO3)nnc1-c1ccco1 (stereo not drawn)
15.8 | – | CC(CC1CC2CCC1C2)n1c(-c2ccco2)n[nH]c1=S (stereo not drawn)
> 30 | – | C[C@@H](C1CCCCC1)n1c(-c2ccco2)n[nH]c1=S
– | inactive | CC(C1C2CCC1CC2)n1c(-c2ccco2)n[nH]c1=S (stereo not drawn)
7.94 | – | CC(C1CC2CCC1C2)n1c(SCC(=O)c2ccc(Cl)c(Cl)c2)nnc1-c1ccco1 (stereo not drawn)
